{"data": "Results pooled from the literature", "target": "Casein kinase I isoform gamma-2 (CSNK1G2, Homo sapiens, UniProt P78368)", "note": "Compare with care: the assays were run in different laboratories."}
{"SMILES": "COc1ccc2cc(OCC3(C(=O)O)CN(C(=O)c4ccc(F)cc4)C3)ccc2c1", "assay": "cell-free assay, competition with immobilised ligand", "setting": "1 µM", "endpoint": "remaining binding", "value": "100%"}
{"SMILES": "Cc1ccc(Nc2nccc(N(C)c3ccc4c(C)n(C)nc4c3)n2)cc1S(N)(=O)=O", "assay": "cell-free assay, inhibitor", "setting": "0.5 µM", "endpoint": "remaining signal", "value": "96.9%"}
{"SMILES": "CS(=O)(=O)Nc1cccc(-c2csc(NC(=O)CSc3nc4nccnc4c(=O)n3CCc3ccccc3)n2)c1", "assay": "enzyme activity, inhibitor", "setting": "10 µM", "endpoint": "inhibition", "value": "8%"}
{"SMILES": "NS(=O)(=O)c1cc(NC(=O)Cc2ccccc2)ccc1Oc1cccc(Cl)c1", "assay": "cell-free assay, competition with immobilised ligand", "setting": "1 µM", "endpoint": "remaining binding", "value": "100%"}
{"SMILES": "COc1cc2ncnc(Nc3ccc(F)c(Cl)c3)c2cc1OCCCN1CCOCC1", "assay": "cell-free assay", "setting": "0.5 µM", "endpoint": "remaining signal", "value": "98.1%"}
{"SMILES": "COc1cc(Cl)c(C(=O)N[C@@H](CN[C@H]2CC[C@@H](N)CC2)Cc2ccc(C#N)cc2)cc1-c1ccc(CN[C@H](C)c2ccc(C)cc2)o1", "assay": "enzyme activity, inhibitor", "setting": "1 µM", "endpoint": "remaining activity", "value": "112%"}
{"SMILES": "N#CCCc1ccc2c(c1)-c1[nH]c3ccc([N+](=O)[O-])cc3c1CC(=O)N2", "assay": "cell-free assay", "setting": "0.5 µM", "endpoint": "remaining signal", "value": "84.8%"}
{"SMILES": "COc1cc(/C=C/C(=O)CC(=O)/C=C/c2ccc(O)c(OC)c2)ccc1O", "assay": "enzyme activity, inhibitor", "setting": "1 µM", "endpoint": "activity vs control", "value": "77%"}
{"SMILES": "C#Cc1cccc(Nc2ncnc3cc(OCCOC)c(OCCOC)cc23)c1", "assay": "cell-free assay", "setting": "0.5 µM", "endpoint": "remaining signal", "value": "98.3%"}
{"SMILES": "CC(C)(C)c1nc(-c2cccc(NS(=O)(=O)c3c(F)cccc3F)c2F)c(-c2ccnc(N)n2)s1", "assay": "enzyme activity, inhibitor, radiometric", "setting": "1 µM", "endpoint": "remaining activity", "value": "101%"}
{"SMILES": "CN(CCCC(F)(F)F)c1nccc(-c2cnn3ncccc23)n1", "assay": "binding", "setting": "1 µM", "endpoint": "remaining binding", "value": "100%"}
{"SMILES": "COc1cc2ncnc(Nc3ccc(Oc4ccccc4)cc3C)c2cc1OC", "assay": "enzyme activity, inhibitor", "setting": "1 µM", "endpoint": "inhibition", "value": "5%"}
{"SMILES": "CC(C)(O)[C@H]1CC[C@H](Nc2ccc3ncc(-c4cccc(C(F)(F)F)c4)n3n2)CC1", "assay": "enzyme activity, inhibitor", "setting": "1 µM", "endpoint": "remaining activity", "value": "96.1%"}
{"SMILES": "CNC(=O)c1cc(Oc2ccc(NC(=O)Nc3ccc(Cl)c(C(F)(F)F)c3)cc2)ccn1", "assay": "enzyme activity, inhibitor", "setting": "10 µM", "endpoint": "inhibition", "value": "-4%"}
{"SMILES": "CCCOc1ccc([C@@H]2[C@@H](C(=O)O)[C@H](c3ccc4c(c3)OCO4)CN2CC(=O)Nc2c(CC)cccc2CC)cc1", "assay": "cell-free assay, competition with immobilised ligand", "setting": "1 µM", "endpoint": "remaining binding", "value": "96%"}
{"SMILES": "Cc1ccc(NC(=O)c2ccc(C)c(C(F)(F)F)c2)cc1C#Cc1nn(C2CCC(O)CC2)c2ncnc(N)c12 (stereo not shown)", "assay": "cell-free assay", "setting": "10 µM", "endpoint": "remaining signal", "value": "114%"}
{"SMILES": "COc1ccc2c(O[C@@H]3C[C@H]4C(=O)N[C@]5(C(=O)O)CC5/C=C\\CCCCC[C@H](NC(=O)OC5CCCC5)C(=O)N4C3)cc(-c3csc(NC(=O)C(C)C)n3)nc2c1C (stereo partly shown)", "assay": "cell-free assay, competition with immobilised ligand", "setting": "1 µM", "endpoint": "remaining binding", "value": "90%"}
{"SMILES": "O=C(Nc1cnn(-c2csc(C(=O)NC3COC3)c2)c1)Nc1c(F)cccc1Cl", "assay": "enzyme activity, inhibitor", "setting": "5 µM", "endpoint": "remaining activity", "value": "90.2%"}
{"SMILES": "CN1CCN(c2cnc3c(C4CCN(C(=O)c5ccc(OC(F)(F)F)cc5N)CC4)ncnc3c2)CC1", "assay": "cell-free assay, competition with immobilised ligand", "setting": "1 µM", "endpoint": "remaining binding", "value": "100%"}
{"SMILES": "CN1CC(Oc2cnc(C#N)cc2-c2ccn3nc(NC(=O)C4CC4)cc3c2)C1", "assay": "enzyme activity, inhibitor", "setting": "1 µM", "endpoint": "inhibition", "value": "-2%"}
{"SMILES": "C[C@@H](c1cccc(C#N)c1)n1cc(Cl)cc(C(N)=O)c1=N", "assay": "cell-free assay, competition with immobilised ligand", "setting": "1 µM", "endpoint": "remaining binding", "value": "100%"}
{"SMILES": "O=C(Nc1cnn(-c2csc(C(=O)NC3COC3)c2)c1)Nc1ccccc1Cl", "assay": "enzyme activity, inhibitor", "setting": "5 µM", "endpoint": "remaining activity", "value": "98.5%"}
